Assay results from EPA's CvTdb concentration-time database.

Experiments:
[1] = system: Mouse; assay: concentration in plasma after dosing; settings: 2 h; dosed: 2-Hydroxy-4-methoxybenzophenone; 500 mg/kg; oral; Female; B6C3F1
[2] = system: Mouse; assay: concentration in plasma after dosing; settings: 3 h; dosed: 2-Hydroxy-4-methoxybenzophenone; 250 mg/kg; oral; Male; B6C3F1
[3] = system: Mouse; assay: concentration in plasma after dosing; settings: 10 min; dosed: 2-Hydroxy-4-methoxybenzophenone; 250 mg/kg; oral; Female; B6C3F1
[4] = system: Mouse; assay: concentration in plasma after dosing; settings: dosed: 2-Hydroxy-4-methoxybenzophenone, 100 mg/kg, oral, Female, B6C3F1
[5] = system: Mouse; assay: concentration in plasma after dosing; settings: 2 h; dosed: 2-Hydroxy-4-methoxybenzophenone; 250 mg/kg; oral; Female; B6C3F1
[6] = system: Rat; assay: concentration in plasma after dosing; settings: dosed: Methyleugenol, 37 mg/kg, iv, Male, F344
[7] = system: Rat; assay: concentration in brain after dosing; settings: 3 h; dosed: Perfluorohexane-1-sulphonic acid – potassium salt; 16 mg/kg; oral; Female; F344
[8] = system: Rat; assay: concentration in liver after dosing; settings: 12 h; dosed: Perfluorohexane-1-sulphonic acid – potassium salt; 16 mg/kg; oral; Female; Harlan Sprague Dawley
[9] = system: Rat; assay: concentration in kidney after dosing; settings: 48 h; dosed: Perfluorohexane-1-sulphonic acid – potassium salt; 16 mg/kg; oral; Female; Harlan Sprague Dawley
[10] = system: Rat; assay: concentration in plasma after dosing; settings: 0.25 h; dosed: Primidone; 30 mg/kg; oral; Female; F344
[11] = system: Rat; assay: concentration in plasma after dosing; settings: 1.5 h; dosed: Primidone; 130 mg/kg; oral; Female; F344
[12] = system: Rat; assay: concentration in plasma after dosing; settings: dosed: Pyridine, 25 mg/kg, oral, Female, Harlan Sprague-Dawley
[13] = system: Rat; assay: concentration in plasma after dosing; settings: 2 min; dosed: Pyridine; 10 mg/kg; iv; Male; F344
[14] = system: Rat; assay: concentration in plasma after dosing; settings: dosed: Pyridine, 5 mg/kg, oral, Male, F344
[15] = system: Rat; assay: concentration in plasma after dosing; settings: dosed: Pyridine, 5 mg/kg, oral, Male, F344; remark: listed apart in the source
[16] = system: Rat; assay: concentration in plasma after dosing; settings: 2 h; dosed: Pyridine; 10 mg/kg; iv; Male; F344
[17] = system: Rat; assay: concentration in brain after dosing; settings: 1.5 h; dosed: alpha-Thujone; 25 mg/kg; oral; Male; Harlan Sprague Dawley
[18] = system: Rat; assay: concentration in brain after dosing; settings: 6 h; dosed: alpha-Thujone; 50 mg/kg; oral; Female; Harlan Sprague Dawley
[19] = system: Rat; assay: concentration in plasma after dosing; settings: 0.5 h; dosed: alpha-Thujone; 50 mg/kg; oral; Female; Harlan Sprague Dawley
[20] = system: Rat; assay: concentration in brain after dosing; settings: 10 min; dosed: alpha-Thujone; 25 mg/kg; oral; Male; Harlan Sprague Dawley
[21] = system: Rat; assay: concentration in brain after dosing; settings: 6 h; dosed: alpha-Thujone; 50 mg/kg; oral; Female; Harlan Sprague Dawley; remark: listed apart in the source
[22] = system: Rat; assay: concentration in plasma after dosing; settings: 5 min; dosed: alpha-Thujone; 25 mg/kg; oral; Male; Harlan Sprague Dawley
[23] = system: Rat; assay: concentration in brain after dosing; settings: 12 h; dosed: alpha-Thujone; 50 mg/kg; oral; Male; Harlan Sprague Dawley
[24] = system: Rat; assay: concentration in plasma after dosing; settings: 6 h; dosed: alpha-Thujone; 50 mg/kg; oral; Female; Harlan Sprague Dawley
[25] = system: Rat; assay: concentration in brain after dosing; settings: 2 min; dosed: alpha-Thujone; 50 mg/kg; oral; Male; Harlan Sprague Dawley
[26] = system: human; assay: concentration in blood after dosing; negative times count back from the end of exposure; settings: dosed: trichloroethylene, 100 ppm, inhalation, duration: 6 hr, female
How it was run: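 Data points giving concentration or amount against time came from published in vivo toxicokinetic studies and from two structured collections. PubMed searching, classifier screening and manual review located the studies. Most points were digitised from plot screenshots using WebPlotDigitizer, the rest were copied from tables, and all keep their reported units.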

O=C(c1ccccc1)c1ccc(O)cc1O [2,4-Dihydroxybenzophenone]
concentration in plasma [1]: 104 ng/mL
concentration in plasma [2]: 316 ng/mL
concentration in plasma [3]: 1290 ng/mL
concentration in plasma ([4]; 2.5 min): 68 ng/mL
concentration in plasma ([4]; 10 min): 115 ng/mL
concentration in plasma ([4]; 0.25 h): 303 ng/mL
concentration in plasma ([4]; 2 h): 34.9 ng/mL
concentration in plasma ([4]; 3 h): 30.3 ng/mL
concentration in plasma [5]: 472 ng/mL

C=CCc1ccc(OC)c(OC)c1 [Methyleugenol]
concentration in plasma ([6]; 2 min): 59100 ng/mL
concentration in plasma ([6]; 6 h): 114 ng/mL

O=S(=O)([O-])C(F)(F)C(F)(F)C(F)(F)C(F)(F)C(F)(F)C(F)(F)F.[K+] [Perfluorohexane-1-sulphonic acid – potassium salt]
concentration in brain [7]: 1090 ng/g
concentration in liver [8]: 39800 ng/g
concentration in kidney [9]: 12000 ng/g

CCC1(c2ccccc2)C(=O)NCNC1=O [Primidone]
concentration in plasma [10]: 12300 ng/mL
concentration in plasma [11]: 68100 ng/mL

c1ccncc1 [Pyridine]
concentration in plasma ([12]; 1 h): 21400 ng/mL
concentration in plasma ([12]; 8 h): 15200 ng/mL
concentration in plasma [13]: 1310 ng/mL
concentration in plasma ([14]; 0.5 h): 3090 ng/mL
concentration in plasma ([14]; 6 h): 1000 ng/mL
concentration in plasma ([15]; 0.5 h): 3170 ng/mL
concentration in plasma ([15]; 6 h): 1620 ng/mL
concentration in plasma [16]: 320 ng/mL

CC(C)[C@]12CC(=O)[C@H](C)[C@H]1C2 [alpha-Thujone]
concentration in brain [17]: 234 ng/g
concentration in brain [18]: 42.5 ng/g
concentration in plasma [19]: 475 ng/mL
concentration in brain [20]: 3920 ng/g
concentration in brain [21]: 200 ng/g
concentration in plasma [22]: 104 ng/mL
concentration in brain [23]: 107 ng/g
concentration in plasma [24]: 192 ng/mL
concentration in brain [25]: 385 ng/g

OCC(Cl)(Cl)Cl [trichloroethanol]
concentration in blood ([26]; 0 h): 4610 ng/mL
concentration in blood ([26]; 18 h): 4180 ng/mL
concentration in blood ([26]; 24 h): 8180 ng/mL
concentration in blood ([26]; 42 h): 6260 ng/mL
concentration in blood ([26]; 48 h): 11800 ng/mL
concentration in blood ([26]; 66 h): 6560 ng/mL
concentration in blood ([26]; 72 h): 13100 ng/mL
concentration in blood ([26]; 90 h): 5590 ng/mL
concentration in blood ([26]; 96 h): 9980 ng/mL
concentration in blood ([26]; 160 h): 1570 ng/mL
concentration in blood ([26]; -6 h, during exposure): 212 ng/mL
